Results taken from publication PMC11659308 (Communications Chemistry, 2024).
Peptide text beside a SMILES is read from it.

Assays:
[1] = Asn-Gly isomerisation kinetics followed by time-dependent 1D 1H-NMR; type: physicochemical; conditions: for k2 (Suc→β-Asp) / k3 (Suc→α-Asp) / t1/2, half-life of the Asn species: 1H-NMR time course, 50 mM Na2HPO4 buffer; for k2 (Suc→β-Asp) / k3 (Suc→α-Asp): COPASI fit; for t1/2, half-life of the Asn species: chemical stability
How it was run: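 Acetylated Asn-Gly-Xxx-Ala amide tetrapeptide (~1 mg) in 50 mM (final) Na2HPO4 with D2O and DSS/NaN3. pH set with 0.1 M HCl/NaOH. Heated samples sonicated 1 min. 1D 1H spectra at 5–120 min and beyond, until reactant fell below ~10%. COSY/TOCSY assignment. Relative integrals fitted to Asn→Suc (irreversible), Suc⇌β-Asp and Suc⇌α-Asp kinetic model.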

[2] = estimated; cited from earlier work
[3] = native versus reduced and unfolded forms; cited from earlier work

Question: Which results are given for `CC(=O)N[C@@H](CC(N)=O)C(=O)NCC(=O)N[C@@H](CCCCN)C(=O)N[C@@H](C)C(N)=O` [-NGKA-] (Ac-NGKA-NH2)?
Answer: k2 (Suc→β-Asp) ([1]; pH 7.4, 28 °C): 0.334 h⁻¹; k3 (Suc→α-Asp) ([1]; pH 7.4, 28 °C): 0.174 h⁻¹; k2 (Suc→β-Asp) ([1]; pH 7.4, 37 °C): 0.643 h⁻¹; k3 (Suc→α-Asp) ([1]; pH 7.4, 37 °C): 0.255 h⁻¹; k2 (Suc→β-Asp) ([1]; pH 7.4, 46 °C): 2.30 h⁻¹; k3 (Suc→α-Asp) ([1]; pH 7.4, 46 °C): 1.150 h⁻¹; k2 (Suc→β-Asp) ([1]; pH 7.4, 55 °C): 4.00 h⁻¹; k3 (Suc→α-Asp) ([1]; pH 7.4, 55 °C): 0.134 h⁻¹; t1/2, half-life of the Asn species ([1]; pH 7.4, 28 °C): 76.6 h; t1/2, half-life of the Asn species ([1]; pH 7.4, 37 °C): 19.1 h; t1/2, half-life of the Asn species ([1]; pH 7.4, 46 °C): 9.4 h; t1/2, half-life of the Asn species ([1]; pH 7.4, 55 °C): 3.0 h; activation Gibbs free energy of the rate-determining initial step (succinimide formation), ∆G‡(1) ([1]; pH 7.4, Arrhenius, slope of ln k1 vs 1/T (28-55 °C)): 87.3 kJ/mol; change in Gibbs free energy of the β-Asp formation step, ∆G‡(2) ([1]; pH 7.4, Arrhenius, slope of ln k2 vs 1/T (28-55 °C)): 85.9 kJ/mol

Question: Which “pKa, deprotonation of the amide group” value [2] does the source give for `CNC(C)=O` [N-methylacetamide] here?
Answer: 18

B1: native ribonuclease A: native ribonuclease A, compared with its reduced and unfolded forms (protein, UniProt P61823 27-150, looked up)
Ribonuclease pancreatic: KETAAAKFERQHMDSSTSAASSSNYCNQMMKSRNLTKDRCKPVNTFVHESLADVQAVCSQKNVACKNGQTNCYQSYSTMSITDCRETGSSKYPNCAYKTTQANKHIIVACEGNPYVPVHFDASV
Question: With B1 as the molecule, how does the “times less prone to asparagine isomerisation than its reduced and unfolded forms” value [3] read?
Answer: ~ 30 times
